Assay outcomes from PubChem.
NPY-Y1 PAM-ag: human NPY-Y1 potentiation or agonism, primary screen; NPY-Y1 expressing cells, potentiator/agonist activation; AID 1304; hit rate 0.37% among 220,000; activation, % at 3.6 µM; P25929; in the data active means activation above about 33%, passing the limit was not always enough;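 further: cells stimulated with NPY at EC10 then isoproterenol at EC100; 0% = low agonist plus stimulus and 100% = saturating agonist plus stimulus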
Target sequence (P25929 whole entry, looked up): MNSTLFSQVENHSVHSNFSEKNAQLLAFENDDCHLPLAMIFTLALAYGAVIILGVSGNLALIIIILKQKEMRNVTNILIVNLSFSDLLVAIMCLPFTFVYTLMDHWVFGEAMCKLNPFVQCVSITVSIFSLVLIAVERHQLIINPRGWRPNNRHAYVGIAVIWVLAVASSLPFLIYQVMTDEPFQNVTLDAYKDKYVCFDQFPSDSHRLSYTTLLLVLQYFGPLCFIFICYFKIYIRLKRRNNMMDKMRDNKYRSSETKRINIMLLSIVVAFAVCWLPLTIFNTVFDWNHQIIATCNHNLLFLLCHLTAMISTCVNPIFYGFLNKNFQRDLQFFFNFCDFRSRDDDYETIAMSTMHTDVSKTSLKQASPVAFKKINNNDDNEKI
NPY Y2 blocker: blocks the human neuropeptide Y Y2 receptor. AID 793. inhibition, % at 2.7 µM. P49146. NPY-Y2 expressing cells, antagonist mode. hit rate 0.99% among 140,000; in the data active means inhibition above about 17%;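 further: 0% = vehicle with agonist challenge and 100% = reference antagonist with challenge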
NPY2 pot ag: potentiates or activates human NPY-Y2 receptor | AID 1359 | activation, % at 3.6 µM | hit rate 0.45% among 220,000 | cells expressing NPY-Y2, potentiator/agonist read-out | P49146; in the data active means activation above about 27%;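 further: cells stimulated with NPY near EC25 plus isoproterenol at EC100; 0% = vehicle plus submaximal agonist and 100% = vehicle plus saturating agonist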
NPY Y1 blocker: blocks the human neuropeptide Y Y1 receptor. P25929. HEK293-CNG Y1 cells, membrane potential fluorescence; NPY at EC95, then isoproterenol. inhibition, % at 3.6 µM. hit rate 1% among 200,000. AID 1040;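 active means inhibition above the campaign mean inhibition of all tested compounds plus 3 SD, cut at about 20% in these data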;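 further: 0% = DMSO wells given NPY plus isoproterenol and 100% = isoproterenol alone without NPY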
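Material: Y1- and CNG-channel-expressing HEK293 cells / Probe or stimulus: NPY 25 nM then isoproterenol 1 µM plus Ro 20-1724 25 µM / Doses: 3.6 µM single dose, DMSO 0.4% / Schedule: compound incubation 1 h at room temperature, readout 45 min post-stimulation / Signal: membrane potential fluorescence / Benchmarks: isoproterenol-only wells as full block versus NPY-plus-isoproterenol wells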
Active calls of the source: *; . = not tested or not shown. Shown are actives, neighbours in structure and some others; about 1.8% of the full set was active somewhere.

SMILES | NPY-Y1 PAM-ag | NPY Y2 blocker | NPY2 pot ag | NPY Y1 blocker
CSc1nnc2c3ccccc3n(Cc3ccccc3)c2n1 | 0 | 6 | -13 | 10
CCN(CC)c1ccc(/C=N/NC(=O)c2cccc(S(=O)(=O)Nc3ccccc3OC)c2)c(O)c1 | 47* | -1 | 35* | -9
CCOC(=O)C1(Cc2cccc(F)c2)CCN(Cc2cnn(CC)c2C)CC1 | -3 | . | 10 | 8
CCN(CC)CC(=O)Nc1sc(C)c(C)c1C(=O)c1ccc(C)cc1 | -16 | . | -7 | 2
Cc1cc(Br)ccc1OCCCCNC(C)(C)C | -12 | 6 | 3 | -2
COCc1[nH]nc2c1C(c1cccc(OC)c1)C(C#N)=C(N)O2 (stereo not given) | -21 | 4 | -9 | 6
CCOC(=O)CSc1nc(=O)n2cccc(C)c2n1 | 1 | . | 1 | -1
Cc1ccc(C(C(=O)NC2CCCCC2)N(Cc2ccco2)C(=O)Cn2cnc3ccccc32)cc1 (stereo not given) | -65 | 75* | -42 | 34*
O=C(COC(=O)c1ccc(F)c(S(=O)(=O)N2CCCCC2)c1)NCc1ccc(F)cc1 | -10 | . | -5 | 8
Cc1ccc(NC(=O)c2cc(-c3ccc(C)o3)nc3ccccc23)cc1 | -187 | 115* | -132 | 118*
COC(=O)COc1ccc(NS(=O)(=O)c2cccc([N+](=O)[O-])c2)cc1 | 35* | . | 48* | -2
COc1ccc2cc(CN(CC3CCCO3)C(=S)NCc3ccco3)c(=O)[nH]c2c1 (stereo not given) | 13 | . | -4 | 3
COc1ccc(C(=S)N2CCOCC2)cc1OS(=O)(=O)c1ccccc1[N+](=O)[O-] | 10 | 2 | -1 | -1
Cc1ccc(S(=O)(=O)Nc2ccc(Br)cc2/C=N/n2cnnc2)cc1 | 49* | 1 | 47* | -18
COC(=O)c1ccc(CN2CCC(CO)(Cc3ccccc3Cl)CC2)cc1 | 2 | . | 5 | 13
O=C(NCCN1CCOCC1)/C(=C\c1ccc(Br)cc1)NC(=O)c1cccs1 | -7 | 1 | -6 | 1
CCOC(=O)c1cnc2ccc(OC)cc2c1NCc1ccccc1 | -75 | 19* | -51 | 27*
Cc1ccc(-c2cc(C(F)F)n3ncc(C(=O)NN4CCCCC4)c3n2)cc1 | 2 | . | -12 | 4
CCOc1cc(C(=O)Nc2ccncc2)cc(OCC)c1OCC | 18 | . | 2 | -2
COc1ccc(-c2csc(NC(=O)c3ccccc3NS(=O)(=O)c3ccc(F)c(F)c3)n2)cc1 | 70* | . | 94* | 3
C=CCN1C(=Nc2cccnc2)SCC1(O)c1ccc(C)cc1 (stereo not given) | -5 | 21* | 31 | 20
O=C(O)/C=C/c1cn(-c2ccccc2)nc1-c1ccc(-c2ccc([N+](=O)[O-])cc2)o1 | -16 | . | 17 | .
Cn1c(=O)c2c(ncn2CC(=O)Nc2nccs2)n(C)c1=O | 9 | . | 6 | .
O=C(CCc1ccccc1)Nc1ccccc1F | -25 | 1 | 5 | -4
Cc1cc(N(CCO)CCO)ccc1N=Nc1cc(F)ccc1F | 62* | . | 69* | -17
SMILES | NPY-Y1 PAM-ag | NPY Y2 blocker | NPY2 pot ag | NPY Y1 blocker
CNNC(=S)Nc1cccc(SC)c1 | -3 | . | 1 | .
Cc1ccccc1CC1(CO)CCCN(C(=O)c2ccc(F)cc2)C1 (stereo not given) | -3 | . | 2 | -2
COc1ccccc1N(C)S(=O)(=O)c1ccc(C(=O)Nc2nc(C)cs2)cc1 | 4 | . | 19 | 0
CCOC(=O)C1=C(C)NC(=O)C1CC(=O)O (stereo not given) | -8 | -2 | 6 | 9
CCCCn1cnc2c(c(-c3ccccc3)c(-c3ccccc3)n2Cc2ccco2)c1=N | 52* | . | 52* | .
Nc1ccc(N=Nc2ccccc2)c(N)n1 | 5 | -1 | 18 | 2
Fc1ccc(C(c2nnnn2C2CCCC2)N(Cc2ccco2)CC2CCCO2)cc1 (stereo not given) | -6 | 43* | 5 | 32*
CCOC(=O)N1CCN(CC(O)COC(CC)c2ccccc2)CC1 (stereo not given) | 2 | -2 | 7 | -4
Cc1ccccc1NC(=S)N(Cc1ccccc1)Cc1cccs1 | -14 | . | -9 | 22*
CCC(C(=O)Nc1cccc(C(F)(F)F)c1)c1ccccc1 (stereo not given) | -7 | 7 | -14 | 20*
CCN(Cc1cc(OC)c(OC)c(OC)c1)C(=S)Nc1cccc(SC)c1 | 6 | . | -11 | .
O=C(NC1CCCCC1)C(c1ccccc1F)N(Cc1ccco1)C(=O)Cn1nnc2ccccc21 (stereo not given) | -84 | 57* | -35 | 72*
COc1ccc(C(C(=O)NC2CCCC2)N(CC2CCCO2)C(=O)Cc2cccs2)cc1OC (stereo not given) | -2 | . | 3 | 4
Cc1ccc([N+](=O)[O-])c(OCC(O)CNC(C)(C)C)c1 (stereo not given) | 113* | . | 105* | .
Cc1ccsc1/C=N/NC(=O)c1ccncc1 | 10 | . | 4 | -1
N#Cc1nc(-c2ccco2)oc1N1CCC(Cc2ccccc2)CC1 | -23 | 20* | -20 | 21*
Cc1cc(C(C)(C)C)oc1C(=O)N(CC(=O)NC1CCCC1)c1c(C)cccc1C | 12 | 10 | -8 | 10
Cc1cc(C)cc(NC(=S)/C(=C(\[O-])c2ccc(Cl)cc2Cl)[n+]2ccccc2)c1 | -22 | . | -8 | 16
N#Cc1c(N)nc2c3c(sc(=N)c2c1N)NC(=O)CC3c1ccccc1 (stereo not given) | -30 | 19* | -19 | 23*
CCOC(=O)c1cnc2ccc(OCC)cc2c1NCc1ccccc1OC | -60 | 49* | -24 | 27*
CC(=O)c1ccc(NC(=O)Nc2ccc(NS(=O)(=O)c3ccc(C)cc3)cc2)cc1 | 45* | -9 | 40* | -12
COC(=O)c1ccccc1NC(=O)COC(=O)c1ccccc1N=Nc1ccc(N(C)C)cc1 | 14 | -2 | 14 | 1
N#Cc1nc(-c2ccc(Cl)cc2)oc1NCc1ccco1 | 11 | 2 | 11 | 3
CCc1ccc(OCC(=O)NC(NC(=S)Nc2ccccc2C)C(Cl)(Cl)Cl)cc1 (stereo not given) | -1 | 19* | 3 | 21*
COc1ccc(NC(=O)Cc2nc3ccccc3[nH]2)cc1 | -49 | 22* | -23 | 13
SMILES | NPY-Y1 PAM-ag | NPY Y2 blocker | NPY2 pot ag | NPY Y1 blocker
c1ccc(CNc2nc(CN3CCOCC3)nc3scc(-c4ccccc4)c23)cc1 | -30 | 19* | -17 | 27*
CCc1ccc2[nH]c(=O)c(CN(Cc3ccccc3OC)Cc3nnnn3Cc3ccco3)cc2c1 | -2 | 19* | 7 | 13
O=c1cc(CN2CCC3(CC2)OCCO3)c2c(ccc3ccccc32)o1 | -10 | 7 | -13 | 4
CCO[C@H]1OC(C(=O)NCc2ccccc2)=C[C@@H](c2ccc(C(F)(F)F)cc2)[C@@H]1CCCO | 37* | . | 11 | -8
Cn1c(N)c(C(=O)COC(=O)CCCc2c[nH]c3ccccc23)c(=O)n(C)c1=O | -45 | 20* | -29 | 30*
Nn1c(SCc2ccccn2)nncc1=O | 13 | . | 9 | 2
CC(C)[C@@H](C(=O)N1CCNCC1)n1cc(CCO)nn1 | 0 | . | -9 | -1
O=C(CCc1ccccc1)Nc1c(F)c(F)c(F)c(F)c1F | -78 | 16 | -36 | 33*
COc1ccc(NC(=O)Cn2c(NCC(C)O)nc3ccccc32)cc1Cl (stereo not given) | -7 | . | 14 | 4
Cc1c(Cl)c([N+](=O)[O-])nn1CC(=O)NC(C)C1CC2CCC1C2 (stereo not given) | -12 | 21* | -4 | 20*
O=C(c1cc(C2CC2)on1)N1CCN(C(c2ccccc2)c2ccccc2)CC1 | -6 | -2 | 5 | -2
Cc1ccc(C)c(N2CCN(c3nc4ccccc4c(=O)n3Cc3ccccc3)CC2)c1 | -31 | 28* | -6 | 30*
